Columns and labels:
HeLa = experiment: In vitro anticellular activity against HeLa S3 cells; format: functional, cell-based; conditions: Homo sapiens
Method in brief: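 HeLa S3 cells seeded in 96-well plates on day 0, then exposed to compound for 1 h on day 1. Anticellular activity determined by a previously described method.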

CCRF S-180 [1] = experiment: Effective dose that gave 50 percent inhibition of sarcoma 180 tumor growth in ddY mice; format: functional; conditions: Mus musculus
Method in brief: (§1)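 Sarcoma 180 cells implanted subcutaneously in the axillary region of ddY mice on day 0. Compounds given intravenously on day 1. Tumor volume determined by a previously described method and expressed as treated/control. ED50 is the dose giving 50% inhibition of tumor growth, taken from the dose–response curve. Optimal dose also recorded.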

CCRF S-180 [2] = experiment: Treated versus control value of tumor volume was measured in ddY mice; format: functional, Mus musculus; method in brief: as §1
CCRF S-180 [3] = experiment: Optimal dose against sarcoma 180 tumor in ddY mice; format: functional, Mus musculus; method in brief: as §1

| Compound | IC50 (HeLa) | ED50 (CCRF S-180 [1]) | T/C (CCRF S-180 [2]) | OD (CCRF S-180 [3]) |
| --- | --- | --- | --- | --- |
| CCCCCCCCCCCC1=C(N)C(=O)C2=C(C1=O)N1C[C@@H]3N[C@@H]3[C@]1(OC)[C@@H]2COC(N)=O | > 10000 nM |  |  |  |
| CCC1=C(N)C(=O)C2=C(C1=O)N1C[C@@H]3N[C@@H]3[C@]1(OC)[C@@H]2COC(N)=O.ClC(Cl)Cl | > 10000 nM | 38 mg/kg | 0.42 | 46 mg/kg |
| CO[C@@]12[C@H](COC(N)=O)C3=C(C(=O)C(C)=C(N)C3=O)N1C[C@@H]1N[C@@H]12 [MITOMYCIN] | 590 nM | 1.7 mg/kg | 0.26 | 6 mg/kg |
| CCCCCCCCCCCCCCCCCCCC1=C(N)C(=O)C2=C(C1=O)N1C[C@@H]3N[C@@H]3[C@]1(OC)[C@@H]2COC(N)=O | 9000 nM |  |  |  |
| CCCCCCCCCCCC1=C(OC)C(=O)C2=C(C1=O)N1C[C@@H]3N[C@@H]3[C@]1(OC)[C@@H]2COC(N)=O [6-DEMETHYL-6-N-UNDECYLMITOMYCIN A] | 640 nM |  | 0.8 | 20 mg/kg |
| COC1=C(CC(C)C)C(=O)C2=C(C1=O)[C@H](COC(N)=O)[C@@]1(O)[C@@H]3[C@H](CN21)N3C (stereo partly specified) [6-DEMETHYL-6-(2-METHYLPROPYL)MITOMYCIN B] | 6100 nM |  | 0.71 | 20 mg/kg |
| CCC1=C(OC)C(=O)C2=C(C1=O)N1C[C@@H]3N[C@@H]3[C@]1(OC)[C@@H]2COC(N)=O [6-DEMETHYL-6-ETHYLMITOMYCIN A] | 17 nM | 2.8 mg/kg | 0.1 | 7.4 mg/kg |
| CO[C@@]12[C@H](COC(N)=O)C3=C(C(=O)C(CC[N+](=O)[O-])=C(N)C3=O)N1C[C@@H]1N[C@@H]12 | 1500 nM | 8 mg/kg | 0.44 | 15 mg/kg |
| CCC1=C(N)C(=O)C2=C(C1=O)N1C[C@H]3[C@H](N3C)[C@]1(OC)[C@@H]2COC(N)=O (stereo partly specified) |  |  | 1.02 | 46 mg/kg |
| COC1=C(CC(C)C)C(=O)C2=C(C1=O)[C@@H](COC(N)=O)[C@@]1(OC)[C@H]3N[C@H]3CN21 | 200 nM |  |  |  |
| COC1=C(Cc2ccccc2)C(=O)C2=C(C1=O)[C@H](COC(N)=O)[C@@]1(O)[C@@H]3[C@H](CN21)N3C (stereo partly specified) [6-BENZYL-6-DEMETHYLMITOMYCIN B] | 520 nM | 37 mg/kg | 0.41 | 46 mg/kg |
| CO[C@@]12[C@H](COC(N)=O)C3=C(C(=O)C(Cc4ccccc4)=C(N)C3=O)N1C[C@@H]1N[C@@H]12 | > 10000 nM |  |  |  |
| CCCCCC1=C(OC)C(=O)C2=C(C1=O)N1C[C@@H]3N[C@@H]3[C@]1(OC)[C@@H]2COC(N)=O [6-DEMETHYL-6-N-PENTYLMITOMYCIN A] | 87 nM | 19 mg/kg | 0.37 | 30 mg/kg |
| COC1=C(Cc2ccccc2)C(=O)C2=C(C1=O)[C@@H](COC(N)=O)[C@@]1(OC)[C@H]3N[C@H]3CN21 | 63 nM | 23 mg/kg | 0.43 | 30 mg/kg |
| COC1=C(C)C(=O)C2=C(C1=O)[C@@H](COC(N)=O)[C@@]1(OC)[C@H]3N[C@H]3CN21 [MITOMYCIN A] |  | 1.3 mg/kg | 0.2 | 1.8 mg/kg |
| CCCCCCCCCCCCCCCCCCCC1=C(OC)C(=O)C2=C(C1=O)N1C[C@@H]3N[C@@H]3[C@]1(OC)[C@@H]2COC(N)=O [6-DEMETHYL-6-N-NONADECYLMITOMYCIN A] | 7300 nM |  | 0.69 | 46 mg/kg |
| CCCCCC1=C(OC)C(=O)C2=C(C1=O)N1C[C@H]3[C@H](N3C)[C@]1(O)[C@H]2COC(N)=O (stereo partly specified) | 3100 nM |  | 0.79 | 20 mg/kg |
| CO[C@@]12[C@H](COC(N)=O)C3=C(C(=O)C(CC(C)C)=C(N)C3=O)N1C[C@@H]1N[C@@H]12 | > 10000 nM |  | 0.78 | 46 mg/kg |
| C=CCC1=C(N)C(=O)C2=C(C1=O)N1C[C@@H]3N[C@@H]3[C@]1(OC)[C@@H]2COC(N)=O | 10000 nM |  |  |  |
| CCC1=C(N)C(=O)C2=C(C1=O)N1C[C@H]3[C@H](N3C)[C@]1(O)[C@H]2COC(N)=O (stereo partly specified) | > 10000 nM |  | 0.8 | 20 mg/kg |
| CCC1=C(OC)C(=O)C2=C(C1=O)N1C[C@H]3[C@H](N3C)[C@]1(O)[C@H]2COC(N)=O (stereo partly specified) | 300 nM | 14 mg/kg | 0.39 | 30 mg/kg |
| CCCCCC1=C(N)C(=O)C2=C(C1=O)N1C[C@@H]3N[C@@H]3[C@]1(OC)[C@@H]2COC(N)=O | > 10000 nM |  |  |  |

From ChEMBL document CHEMBL1127845, “Synthesis and antitumor activity of novel 6-alkyl-6-demethylmitomycins” (J Med Chem, 1994)
